Tests used:
[1] = molecular target: Macrophage colony-stimulating factor 1 receptor (Homo sapiens) (UniProt P07333); experiment: Inhibition of CSF1R assessed as residual activity at 10 uM relative to control
In short: (§1)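 Competition kinase-binding assay (KINOMEscan) across a non-redundant panel of 329 kinases beyond the radiometric panel; residual binding expressed relative to control.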

[2] = molecular target: Serine/threonine-protein kinase PAK 2 (Homo sapiens) (UniProt Q13177); experiment: Inhibition of PAK2 assessed as residual activity at 1 uM
[3] = molecular target: Tyrosine-protein kinase SYK (Homo sapiens) (UniProt P43405); experiment: Inhibition of SYK assessed as residual activity at 10 uM
[4] = molecular target: ALK tyrosine kinase receptor (Homo sapiens) (UniProt Q9UM73); experiment: Inhibition of ALK assessed as residual activity at 10 uM relative to control
ALK tyrosine kinase receptor (Homo sapiens), sequence (Q9UM73 19-1620 limits assumed): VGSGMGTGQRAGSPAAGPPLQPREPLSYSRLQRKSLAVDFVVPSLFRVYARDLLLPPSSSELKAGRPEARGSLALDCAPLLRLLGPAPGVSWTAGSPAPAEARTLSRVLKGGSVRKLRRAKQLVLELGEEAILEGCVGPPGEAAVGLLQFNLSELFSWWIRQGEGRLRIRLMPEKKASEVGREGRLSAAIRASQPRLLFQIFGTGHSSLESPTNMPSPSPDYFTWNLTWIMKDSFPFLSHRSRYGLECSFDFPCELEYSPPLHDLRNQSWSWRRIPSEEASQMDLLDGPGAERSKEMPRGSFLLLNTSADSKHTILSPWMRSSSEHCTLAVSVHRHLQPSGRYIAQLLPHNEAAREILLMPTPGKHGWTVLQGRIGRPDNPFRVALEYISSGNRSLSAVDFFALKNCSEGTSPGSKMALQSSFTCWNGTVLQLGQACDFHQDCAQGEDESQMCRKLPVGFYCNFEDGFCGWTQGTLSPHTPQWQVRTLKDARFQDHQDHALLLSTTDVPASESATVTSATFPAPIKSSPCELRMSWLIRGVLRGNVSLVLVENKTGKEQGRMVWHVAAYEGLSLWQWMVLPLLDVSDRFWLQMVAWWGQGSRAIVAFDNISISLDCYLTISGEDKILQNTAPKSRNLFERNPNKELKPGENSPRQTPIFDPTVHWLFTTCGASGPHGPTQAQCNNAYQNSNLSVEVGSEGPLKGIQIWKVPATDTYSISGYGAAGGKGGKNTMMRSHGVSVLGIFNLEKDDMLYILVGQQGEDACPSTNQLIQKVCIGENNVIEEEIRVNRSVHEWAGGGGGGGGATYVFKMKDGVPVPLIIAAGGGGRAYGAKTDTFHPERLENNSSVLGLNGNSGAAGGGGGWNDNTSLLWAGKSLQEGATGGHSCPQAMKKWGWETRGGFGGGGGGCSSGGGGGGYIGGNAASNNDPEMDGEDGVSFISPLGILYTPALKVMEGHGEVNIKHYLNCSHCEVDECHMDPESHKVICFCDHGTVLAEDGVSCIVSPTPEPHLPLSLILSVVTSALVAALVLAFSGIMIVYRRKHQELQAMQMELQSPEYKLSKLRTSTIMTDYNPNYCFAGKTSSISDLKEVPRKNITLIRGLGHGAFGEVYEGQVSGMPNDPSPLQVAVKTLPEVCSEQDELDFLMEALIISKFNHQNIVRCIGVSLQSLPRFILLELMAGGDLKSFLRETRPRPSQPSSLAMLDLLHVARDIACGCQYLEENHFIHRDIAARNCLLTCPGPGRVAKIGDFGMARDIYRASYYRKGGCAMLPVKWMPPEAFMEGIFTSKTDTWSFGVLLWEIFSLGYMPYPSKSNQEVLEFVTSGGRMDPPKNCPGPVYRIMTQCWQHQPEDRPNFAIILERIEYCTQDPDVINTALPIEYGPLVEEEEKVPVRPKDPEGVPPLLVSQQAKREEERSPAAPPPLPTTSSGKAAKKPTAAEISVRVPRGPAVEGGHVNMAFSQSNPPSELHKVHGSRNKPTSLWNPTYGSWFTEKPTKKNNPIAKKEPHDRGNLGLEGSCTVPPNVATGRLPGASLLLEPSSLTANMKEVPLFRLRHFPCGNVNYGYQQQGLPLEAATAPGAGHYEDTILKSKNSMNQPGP

[5] = system: Tyrosine-protein kinase ABL1 (Homo sapiens), P00519 [E255K]; experiment: Inhibition of phosphorylated ABL1 E255K mutant assessed as residual activity at 10 uM relative to control
[6] = molecular target: AP2-associated protein kinase 1 (Homo sapiens) (UniProt Q2M2I8); experiment: Inhibition of AAK1 assessed as residual activity at 10 uM relative to control
[7] = molecular target: T1, Ephrin type-B receptor 2 (Homo sapiens) (UniProt P29323); experiment: Inhibition of EPH-B2 assessed as residual activity at 1 uM
T1 sequence (whole entry): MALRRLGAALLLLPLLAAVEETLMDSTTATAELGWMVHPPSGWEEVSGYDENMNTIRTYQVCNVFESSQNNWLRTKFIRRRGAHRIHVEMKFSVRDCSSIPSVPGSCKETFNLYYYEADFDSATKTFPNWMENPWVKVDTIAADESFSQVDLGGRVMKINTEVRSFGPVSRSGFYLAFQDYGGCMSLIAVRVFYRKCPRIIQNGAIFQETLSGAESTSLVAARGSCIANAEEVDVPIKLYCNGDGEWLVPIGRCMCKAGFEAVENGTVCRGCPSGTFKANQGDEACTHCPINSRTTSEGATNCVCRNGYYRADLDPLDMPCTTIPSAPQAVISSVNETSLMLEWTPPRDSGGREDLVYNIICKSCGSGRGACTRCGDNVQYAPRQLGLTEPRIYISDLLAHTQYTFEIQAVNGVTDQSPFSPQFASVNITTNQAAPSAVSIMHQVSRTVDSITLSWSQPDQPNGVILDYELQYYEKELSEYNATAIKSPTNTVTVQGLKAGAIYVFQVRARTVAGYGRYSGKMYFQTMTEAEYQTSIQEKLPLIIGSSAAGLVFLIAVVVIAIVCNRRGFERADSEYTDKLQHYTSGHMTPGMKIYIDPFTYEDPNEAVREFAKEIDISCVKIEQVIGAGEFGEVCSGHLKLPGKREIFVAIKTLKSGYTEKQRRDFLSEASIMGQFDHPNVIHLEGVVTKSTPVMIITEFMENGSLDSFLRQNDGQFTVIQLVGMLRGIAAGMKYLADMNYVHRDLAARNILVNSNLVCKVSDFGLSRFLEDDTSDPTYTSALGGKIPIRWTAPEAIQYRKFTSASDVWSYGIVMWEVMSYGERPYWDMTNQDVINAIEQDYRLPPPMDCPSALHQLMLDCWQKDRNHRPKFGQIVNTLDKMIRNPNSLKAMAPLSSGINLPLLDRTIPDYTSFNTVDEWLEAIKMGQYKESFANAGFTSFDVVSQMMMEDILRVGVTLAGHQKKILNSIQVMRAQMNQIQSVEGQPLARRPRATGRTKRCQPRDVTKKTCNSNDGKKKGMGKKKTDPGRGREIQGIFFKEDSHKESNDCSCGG
In short: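 Standard radioactivity-based enzymatic kinase assays on a 131-kinase panel run by the Dundee profiling service; residual kinase activity recorded.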

[8] = molecular target: Serine/threonine-protein kinase OSR1 (Homo sapiens) (UniProt O95747); experiment: Inhibition of OSR1 assessed as residual activity at 10 uM relative to control
[9] = molecular target: Tyrosine-protein kinase receptor UFO (Homo sapiens) (UniProt P30530); experiment: Inhibition of AXL assessed as residual activity at 10 uM relative to control
[10] = molecular target: Proto-oncogene tyrosine-protein kinase ROS (Homo sapiens) (UniProt P08922); experiment: Inhibition of ROS1 assessed as residual activity at 10 uM relative to control
[11] = system: Receptor-type tyrosine-protein kinase FLT3 (Homo sapiens), P36888 [D835Y]; experiment: Inhibition of FLT3 D835Y mutant assessed as residual activity at 10 uM relative to control
[12] = molecular target: Mitogen-activated protein kinase 14 (Homo sapiens) (UniProt Q16539); experiment: Inhibition of p38a MAPK assessed as residual activity at 1 uM
[13] = molecular target: Maternal embryonic leucine zipper kinase (Homo sapiens) (UniProt Q14680); experiment: Inhibition of MELK assessed as residual activity at 1 uM
[14] = molecular target: Casein kinase I isoform delta (Homo sapiens) (UniProt P48730); experiment: Inhibition of CK1d assessed as residual activity at 1 uM
In short: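 Radioactivity-based enzymatic assay against a panel of 131 kinases (Dundee profiling). Activity remaining was measured with compound present at the stated concentration.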

[15] = molecular target: T1, Ephrin type-B receptor 2 (Homo sapiens); experiment: Inhibition of EPHB2 assessed as residual activity at 10 uM relative to control; in short: as §1
[16] = molecular target: Rho-associated protein kinase 2 (Homo sapiens) (UniProt O75116); experiment: Inhibition of ROCK2 assessed as residual activity at 10 uM relative to control
Rho-associated protein kinase 2 (Homo sapiens), sequence (O75116 whole entry, looked up): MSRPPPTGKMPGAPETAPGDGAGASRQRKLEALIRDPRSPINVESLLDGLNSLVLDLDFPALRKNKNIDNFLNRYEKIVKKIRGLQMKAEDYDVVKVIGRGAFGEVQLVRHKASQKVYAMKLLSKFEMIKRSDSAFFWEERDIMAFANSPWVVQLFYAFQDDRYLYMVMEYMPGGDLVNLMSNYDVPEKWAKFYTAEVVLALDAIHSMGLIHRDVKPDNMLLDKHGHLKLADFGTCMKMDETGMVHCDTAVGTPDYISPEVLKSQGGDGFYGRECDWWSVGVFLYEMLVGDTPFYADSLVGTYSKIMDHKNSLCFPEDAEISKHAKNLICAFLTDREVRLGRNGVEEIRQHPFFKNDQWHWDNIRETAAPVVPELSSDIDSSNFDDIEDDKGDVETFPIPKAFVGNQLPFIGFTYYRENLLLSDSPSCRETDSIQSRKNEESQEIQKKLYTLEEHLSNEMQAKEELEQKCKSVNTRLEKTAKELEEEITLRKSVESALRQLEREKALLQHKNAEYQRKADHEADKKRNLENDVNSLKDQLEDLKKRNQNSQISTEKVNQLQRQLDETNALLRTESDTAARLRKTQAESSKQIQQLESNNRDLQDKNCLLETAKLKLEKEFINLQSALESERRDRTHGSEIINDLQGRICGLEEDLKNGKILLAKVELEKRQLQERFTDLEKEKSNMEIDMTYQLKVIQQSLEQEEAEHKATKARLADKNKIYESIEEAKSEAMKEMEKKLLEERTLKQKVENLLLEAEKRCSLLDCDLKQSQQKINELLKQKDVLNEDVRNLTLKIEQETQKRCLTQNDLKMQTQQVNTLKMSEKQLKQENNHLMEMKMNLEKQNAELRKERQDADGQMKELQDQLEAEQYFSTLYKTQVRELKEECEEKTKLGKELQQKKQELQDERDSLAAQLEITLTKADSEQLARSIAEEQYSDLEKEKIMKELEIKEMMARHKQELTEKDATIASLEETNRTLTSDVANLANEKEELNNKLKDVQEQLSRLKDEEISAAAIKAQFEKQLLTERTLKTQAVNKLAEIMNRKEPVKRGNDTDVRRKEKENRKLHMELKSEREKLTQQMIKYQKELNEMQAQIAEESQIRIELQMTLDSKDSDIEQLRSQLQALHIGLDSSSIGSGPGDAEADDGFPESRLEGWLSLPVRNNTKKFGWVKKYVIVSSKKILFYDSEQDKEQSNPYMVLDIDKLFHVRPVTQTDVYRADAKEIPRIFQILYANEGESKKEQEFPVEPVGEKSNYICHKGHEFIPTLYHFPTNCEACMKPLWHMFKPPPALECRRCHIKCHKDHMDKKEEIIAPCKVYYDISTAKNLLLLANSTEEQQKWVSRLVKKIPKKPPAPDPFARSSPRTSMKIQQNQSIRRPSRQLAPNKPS

[17] = molecular target: Serine/threonine-protein kinase NLK (Homo sapiens) (UniProt Q9UBE8); experiment: Inhibition of NLK assessed as residual activity at 10 uM relative to control
Serine/threonine-protein kinase NLK (Homo sapiens), sequence (Q9UBE8 whole entry): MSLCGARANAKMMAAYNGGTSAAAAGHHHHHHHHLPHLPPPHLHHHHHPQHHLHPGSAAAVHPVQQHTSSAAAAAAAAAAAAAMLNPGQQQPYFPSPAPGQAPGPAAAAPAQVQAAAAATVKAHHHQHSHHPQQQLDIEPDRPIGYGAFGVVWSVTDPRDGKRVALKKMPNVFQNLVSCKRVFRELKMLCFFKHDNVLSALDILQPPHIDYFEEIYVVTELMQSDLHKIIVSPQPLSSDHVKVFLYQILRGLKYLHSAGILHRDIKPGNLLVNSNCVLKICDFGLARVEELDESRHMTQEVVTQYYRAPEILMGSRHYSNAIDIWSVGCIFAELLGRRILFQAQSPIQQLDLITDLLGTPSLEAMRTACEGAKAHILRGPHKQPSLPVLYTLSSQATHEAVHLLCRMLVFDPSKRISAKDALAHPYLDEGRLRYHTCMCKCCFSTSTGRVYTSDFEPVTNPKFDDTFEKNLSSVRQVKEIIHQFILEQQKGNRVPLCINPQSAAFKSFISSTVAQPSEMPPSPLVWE

[18] = molecular target: Serine/threonine-protein kinase PknB (Mycobacterium tuberculosis) (UniProt P9WI81); experiment: Inhibition of Mycobacterium tuberculosis PKNB assessed as residual activity at 10 uM relative to control
[19] = molecular target: Protein kinase C iota type (Homo sapiens) (UniProt P41743); experiment: Inhibition of PRKCI assessed as residual activity at 10 uM relative to control
[20] = molecular target: Tyrosine-protein kinase Lck (Homo sapiens) (UniProt P06239); experiment: Inhibition of Lck assessed as residual activity at 1 uM
Tyrosine-protein kinase Lck (Homo sapiens), sequence (P06239 2-509 limits assumed): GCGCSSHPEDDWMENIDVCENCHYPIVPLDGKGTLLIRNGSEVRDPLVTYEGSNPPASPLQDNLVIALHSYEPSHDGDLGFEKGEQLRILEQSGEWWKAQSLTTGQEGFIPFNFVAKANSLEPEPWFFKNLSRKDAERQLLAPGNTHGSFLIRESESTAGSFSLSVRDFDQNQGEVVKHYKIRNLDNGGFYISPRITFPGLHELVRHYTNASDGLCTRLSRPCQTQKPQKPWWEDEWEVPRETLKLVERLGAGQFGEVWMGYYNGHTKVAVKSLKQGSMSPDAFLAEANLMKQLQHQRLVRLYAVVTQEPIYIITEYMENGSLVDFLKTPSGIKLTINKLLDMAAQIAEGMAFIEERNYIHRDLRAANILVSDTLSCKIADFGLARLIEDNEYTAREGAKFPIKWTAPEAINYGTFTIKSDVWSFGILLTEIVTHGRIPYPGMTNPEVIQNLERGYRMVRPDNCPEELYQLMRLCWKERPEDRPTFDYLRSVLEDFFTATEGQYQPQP

[21] = molecular target: Tyrosine-protein kinase ZAP-70 (Homo sapiens) (UniProt P43403); experiment: Inhibition of ZAP70 assessed as residual activity at 1 uM
[22] = molecular target: Serine/threonine-protein kinase SIK2 (Homo sapiens) (UniProt Q9H0K1); experiment: Inhibition of SIK2 assessed as residual activity at 10 uM
Serine/threonine-protein kinase SIK2 (Homo sapiens), sequence (Q9H0K1 whole entry, looked up): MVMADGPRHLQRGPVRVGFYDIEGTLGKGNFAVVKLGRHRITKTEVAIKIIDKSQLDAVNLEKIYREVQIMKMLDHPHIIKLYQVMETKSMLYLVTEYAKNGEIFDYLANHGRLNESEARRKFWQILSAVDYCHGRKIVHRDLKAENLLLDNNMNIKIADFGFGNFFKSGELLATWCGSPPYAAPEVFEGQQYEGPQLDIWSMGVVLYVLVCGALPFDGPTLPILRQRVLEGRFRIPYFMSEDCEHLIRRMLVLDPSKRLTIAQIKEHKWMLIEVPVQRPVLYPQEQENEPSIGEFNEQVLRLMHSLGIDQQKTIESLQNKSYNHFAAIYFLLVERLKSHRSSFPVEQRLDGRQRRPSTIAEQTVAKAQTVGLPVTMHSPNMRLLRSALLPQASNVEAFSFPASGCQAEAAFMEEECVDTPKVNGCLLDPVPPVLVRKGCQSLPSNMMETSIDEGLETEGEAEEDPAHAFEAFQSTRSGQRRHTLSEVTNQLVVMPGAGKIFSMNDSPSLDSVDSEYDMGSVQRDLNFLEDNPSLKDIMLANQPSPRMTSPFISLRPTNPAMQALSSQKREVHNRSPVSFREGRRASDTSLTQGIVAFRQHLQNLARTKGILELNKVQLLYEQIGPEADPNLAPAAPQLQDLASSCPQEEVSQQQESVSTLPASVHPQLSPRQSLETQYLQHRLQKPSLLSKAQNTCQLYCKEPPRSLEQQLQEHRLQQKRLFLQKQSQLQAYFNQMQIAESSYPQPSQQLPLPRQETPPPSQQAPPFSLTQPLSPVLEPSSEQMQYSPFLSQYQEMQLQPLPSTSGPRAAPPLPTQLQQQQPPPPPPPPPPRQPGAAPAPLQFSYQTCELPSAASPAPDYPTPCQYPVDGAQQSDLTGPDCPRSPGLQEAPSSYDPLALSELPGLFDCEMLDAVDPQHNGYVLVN

[23] = molecular target: Serine/threonine-protein kinase MRCK alpha (Homo sapiens) (UniProt Q5VT25); experiment: Inhibition of MRCKA assessed as residual activity at 10 uM relative to control
[24] = molecular target: Serine/threonine-protein kinase N2 (Homo sapiens) (UniProt Q16513); experiment: Inhibition of PRK2 assessed as residual activity at 10 uM
[25] = molecular target: Serine/threonine-protein kinase tousled-like 1 (Homo sapiens) (UniProt Q9UKI8); experiment: Inhibition of TLK1 assessed as residual activity at 10 uM relative to control

Question: Which Activity [1] does the source give for O=C(Nc1cccnc1)c1cc(-c2ccnc(F)c2)ccc1OCc1ccccc1 here?
Answer: The Activity was 68%.

Question: What about the Activity [2] of the same molecule?
Answer: The Activity was 116%.

Question: What about the Activity [3] of the same molecule?
Answer: Its Activity is 125%.

Question: And the Activity [4]?
Answer: Its Activity is 7.2%.

Question: What about the Activity [5] of the same molecule?
Answer: Its Activity is 75%.

Question: What about the Activity [6] of the same molecule?
Answer: The Activity was 67%.

Question: And the Activity [7]?
Answer: The Activity was 123%.

Question: And the Activity [8]?
Answer: Its Activity is 63%.

Question: And the Activity [9]?
Answer: Its Activity is 46%.

Question: And the Activity [10]?
Answer: Its Activity is 73%.

Question: And the Activity [11]?
Answer: Its Activity is 5.8%.

Question: What about the Activity [12] of the same molecule?
Answer: The Activity was 101%.

Question: And the Activity [13]?
Answer: Its Activity is 102%.

Question: What about the Activity [14] of the same molecule?
Answer: Its Activity is 107%.

Question: And the Activity [15]?
Answer: The Activity was 71%.

Question: What about the Activity [16] of the same molecule?
Answer: Its Activity is 47%.

Question: And the Activity [17]?
Answer: Its Activity is 65%.

Question: And the Activity [18]?
Answer: Its Activity is 72%.

Question: And the Activity [19]?
Answer: Its Activity is 73%.

Question: What about the Activity [20] of the same molecule?
Answer: Its Activity is 113%.

Question: And the Activity [21]?
Answer: The Activity was 103%.

Question: And the Activity [22]?
Answer: The Activity was 111%.

Question: And the Activity [23]?
Answer: The Activity was 56%.

Question: What about the Activity [24] of the same molecule?
Answer: The Activity was 79%.

Question: What about the Activity [25] of the same molecule?
Answer: Its Activity is 66%.

— ChEMBL document CHEMBL2203081 (Bioorg Med Chem Lett, 2012)
